Here are results for 10 compounds from ChEMBL document CHEMBL3734689, “Enzyme kinetics and inhibition of histone acetyltransferase KAT8” (Eur J Med Chem, 2015).

In assay [1] the target is T1, Histone acetyltransferase KAT8 (Homo sapiens) (UniProt Q9H7Z6).
T1 sequence (whole entry): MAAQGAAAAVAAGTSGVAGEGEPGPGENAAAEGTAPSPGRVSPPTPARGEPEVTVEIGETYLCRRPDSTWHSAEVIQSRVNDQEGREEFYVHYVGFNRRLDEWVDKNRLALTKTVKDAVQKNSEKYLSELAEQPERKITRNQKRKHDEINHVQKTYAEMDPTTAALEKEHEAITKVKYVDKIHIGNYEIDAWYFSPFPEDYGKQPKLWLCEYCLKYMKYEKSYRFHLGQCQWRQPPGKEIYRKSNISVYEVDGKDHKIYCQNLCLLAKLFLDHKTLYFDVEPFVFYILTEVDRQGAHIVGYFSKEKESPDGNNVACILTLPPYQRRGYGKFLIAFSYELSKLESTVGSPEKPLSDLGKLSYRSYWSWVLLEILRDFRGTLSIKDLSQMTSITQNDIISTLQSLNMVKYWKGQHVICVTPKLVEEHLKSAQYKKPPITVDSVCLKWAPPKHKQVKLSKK
The assay can be described thus: Inhibition of recombinant N-terminal His6-tagged KAT8 (unknown origin) expressed in Escherichia Coli BL21 DE3 cells assessed as reduction of Co A level using histone H4 substrate at 400 uM after 15 mins by CPM fluorescence assay.

For assay [2], the target named is T1, Histone acetyltransferase KAT8 (Homo sapiens). The assay can be described thus: Inhibition of recombinant N-terminal His6-tagged KAT8 (unknown origin) expressed in Escherichia Coli BL21 DE3 cells assessed as reduction of Co A level using histone H4 substrate after 15 mins by CPM fluorescence assay.
The target of assay [3] is Histone acetyltransferase p300 (Homo sapiens) (UniProt Q09472). The assay can be described thus: Inhibition of human recombinant Histone acetyltransferase p300 catalytic domain (1284-1672 residues) using [3H]Acetyl-CoA and histone H3 substrate at 50 uM after 1 hr by liquid scintillation counting. Put shortly: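 p300 activity was measured by radiolabel transfer to the histone substrate. Compounds were tested at a single 50 µM concentration, and the value is the percent inhibition.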
Sequence of Histone acetyltransferase p300 (Homo sapiens) (Q09472 whole entry, the tested form may be a part): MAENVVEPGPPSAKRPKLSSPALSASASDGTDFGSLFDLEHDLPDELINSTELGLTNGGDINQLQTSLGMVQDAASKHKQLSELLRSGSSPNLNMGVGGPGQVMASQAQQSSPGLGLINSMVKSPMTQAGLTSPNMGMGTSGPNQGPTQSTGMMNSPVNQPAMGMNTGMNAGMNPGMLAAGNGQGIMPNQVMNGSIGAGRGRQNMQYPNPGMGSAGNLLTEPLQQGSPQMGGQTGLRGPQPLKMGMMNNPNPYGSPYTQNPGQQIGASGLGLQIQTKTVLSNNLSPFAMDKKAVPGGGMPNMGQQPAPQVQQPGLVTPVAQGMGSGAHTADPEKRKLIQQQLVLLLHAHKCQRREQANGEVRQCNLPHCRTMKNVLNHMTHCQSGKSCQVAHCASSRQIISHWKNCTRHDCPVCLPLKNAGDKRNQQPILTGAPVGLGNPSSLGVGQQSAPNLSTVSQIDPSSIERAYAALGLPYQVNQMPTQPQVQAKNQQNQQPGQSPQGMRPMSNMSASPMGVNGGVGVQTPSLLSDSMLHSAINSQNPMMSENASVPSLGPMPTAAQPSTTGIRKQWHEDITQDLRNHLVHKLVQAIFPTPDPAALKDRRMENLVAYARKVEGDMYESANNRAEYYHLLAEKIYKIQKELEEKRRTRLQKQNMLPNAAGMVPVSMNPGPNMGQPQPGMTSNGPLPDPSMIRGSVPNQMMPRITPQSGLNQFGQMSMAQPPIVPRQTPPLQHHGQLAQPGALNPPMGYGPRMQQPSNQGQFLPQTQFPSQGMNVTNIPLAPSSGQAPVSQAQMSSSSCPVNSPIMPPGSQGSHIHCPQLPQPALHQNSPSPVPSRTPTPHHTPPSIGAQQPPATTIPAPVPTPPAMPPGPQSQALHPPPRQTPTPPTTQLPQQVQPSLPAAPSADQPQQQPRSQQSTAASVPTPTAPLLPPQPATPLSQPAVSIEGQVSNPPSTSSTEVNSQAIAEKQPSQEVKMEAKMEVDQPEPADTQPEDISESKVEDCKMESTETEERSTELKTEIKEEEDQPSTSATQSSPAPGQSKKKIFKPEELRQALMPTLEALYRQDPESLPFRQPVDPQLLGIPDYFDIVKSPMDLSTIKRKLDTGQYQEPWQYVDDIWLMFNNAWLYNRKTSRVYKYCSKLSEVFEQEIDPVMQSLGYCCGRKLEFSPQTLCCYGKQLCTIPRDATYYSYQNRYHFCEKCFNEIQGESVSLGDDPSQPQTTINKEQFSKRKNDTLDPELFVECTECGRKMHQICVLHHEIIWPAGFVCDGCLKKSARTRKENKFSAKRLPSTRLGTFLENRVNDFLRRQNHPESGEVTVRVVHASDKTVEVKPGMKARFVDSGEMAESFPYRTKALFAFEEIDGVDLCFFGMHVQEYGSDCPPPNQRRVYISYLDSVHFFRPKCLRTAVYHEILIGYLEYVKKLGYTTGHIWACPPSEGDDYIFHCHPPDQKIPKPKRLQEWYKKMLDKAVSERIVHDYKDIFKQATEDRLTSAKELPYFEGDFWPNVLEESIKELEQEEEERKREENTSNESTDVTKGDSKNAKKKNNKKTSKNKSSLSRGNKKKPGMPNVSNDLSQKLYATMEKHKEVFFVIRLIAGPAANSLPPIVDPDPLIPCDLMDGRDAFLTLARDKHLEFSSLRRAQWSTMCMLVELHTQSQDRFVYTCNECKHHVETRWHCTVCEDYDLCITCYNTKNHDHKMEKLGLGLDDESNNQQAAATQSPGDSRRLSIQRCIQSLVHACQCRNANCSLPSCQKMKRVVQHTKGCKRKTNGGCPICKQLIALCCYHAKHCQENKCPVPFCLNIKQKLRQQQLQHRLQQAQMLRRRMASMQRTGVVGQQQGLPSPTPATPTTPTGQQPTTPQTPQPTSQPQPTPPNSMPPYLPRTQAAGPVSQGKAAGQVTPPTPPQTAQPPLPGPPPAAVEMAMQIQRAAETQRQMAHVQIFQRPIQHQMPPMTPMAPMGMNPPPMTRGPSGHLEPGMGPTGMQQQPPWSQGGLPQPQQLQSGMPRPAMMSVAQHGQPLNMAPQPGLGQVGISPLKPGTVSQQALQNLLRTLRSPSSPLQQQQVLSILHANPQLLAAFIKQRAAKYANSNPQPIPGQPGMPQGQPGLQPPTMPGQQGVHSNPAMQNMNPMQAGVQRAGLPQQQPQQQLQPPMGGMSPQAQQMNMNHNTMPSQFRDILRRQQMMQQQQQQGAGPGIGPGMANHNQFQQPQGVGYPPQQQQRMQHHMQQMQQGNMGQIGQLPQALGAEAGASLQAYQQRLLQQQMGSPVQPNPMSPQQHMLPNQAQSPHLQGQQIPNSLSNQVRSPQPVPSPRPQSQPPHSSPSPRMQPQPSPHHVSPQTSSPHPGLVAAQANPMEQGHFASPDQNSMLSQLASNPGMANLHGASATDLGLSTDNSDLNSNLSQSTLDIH

Assay [4] shares this target. The experiment in a line: Inhibition of human recombinant Histone acetyltransferase p300 catalytic domain (1284-1672 residues) using [3H]Acetyl-CoA and histone H3 substrate at 200 uM after 1 hr by liquid scintillation counting.

Molecules are shown by their SMILES. The source made the active and inactive calls. No cut-off for these calls is given here.

For orientation: inhibition means the change of the read-out against control, counted positive when it falls. Regarding `CCCCCCCCCCCCCCCc1ccc(O)c(C(=O)O)c1`, the figures for the inhibition in assay [1] and in assay [3] were more than 50% and 85%, respectively. Also, the logIC50 in assay [2] was determined as 2.42.
As to `CCCCCCCCCCCCCCCc1cccc(O)c1C(=O)O`, the inhibition in assay [3] turned out to be 97%.
Take `CCCCCCCCCCc1ccc(O)c(C(=O)O)c1`: the inhibition was more than 50% in assay [1] and 95% in assay [3]. Further, the logIC50 in assay [2] is 2.28.
The like results for `CCCCCCCCCCc1cccc(O)c1C(=O)O` were, in that order, more than 50%, 88% and 2.09.
As for `CCCCCc1cccc(O)c1C(=O)O`, the inhibition result in assay [1], in assay [3] and in assay [4] was “inactive” throughout. For the same compound, in assay [2], the logIC50 was more than 2.8.
Turning to `CC1=NN(c2ccc(C(=O)O)cc2)C(=O)/C1=C/c1ccc(-c2cc(C)c(C)cc2[N+](=O)[O-])o1`, the inhibition entry in assay [1] was “inactive”. Further, in assay [2], the logIC50 was more than 2.8.
Take `O=C(O)c1c(O)cccc1CCCCCCCCCCCO`: the inhibition in assay [1] was more than 50%. The logIC50 in assay [2] came to 2.72. Besides, the inhibition result in assay [3] and in assay [4] was “inactive” each time.
For `CCCCCCCSCC(=O)c1ccccc1O`, the inhibition result in assay [1], in assay [3] and in assay [4] was “inactive” in each case. Moreover, the logIC50 in assay [2] is more than 2.8.
Regarding `O=C(O)c1c(O)cccc1CCCCCO`, the inhibition result in assay [1], in assay [3] and in assay [4] was “inactive” in each case. Also, in assay [2], the logIC50 was more than 2.8.
Consider `CCCCCc1ccc(O)c(C(=O)O)c1`, for which the inhibition result in assay [1], in assay [3] and in assay [4] was “inactive” throughout. For the same compound, the logIC50 in assay [2] is more than 2.8.
